HEK293 NFkB inh – inhibitors of PMA/ionomycin-induced NF-kB reporter, primary screen, antigen receptor NF-kB inhibitor project, cell-based, HEK-293 luciferase reporter, luminescence | HEK-293 NF-kB luciferase reporter | inhibition, % at 3 µM | actives 0.21% (n = 62,000);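 active = inhibition above the mean of all tested compounds plus 3 SD, cut at about 40% in these data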;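 note: 0% = stimulated DMSO wells and 100% = 10 µM reference inhibitor 5653914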
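Material: HEK-293 cells with stable firefly luciferase reporter driven by four HIV NF-kB elements / Also added: PMA plus ionomycin mix as NF-kB-activating stimulus / Compound dosing: 3 µM once, 0.30% DMSO / Times: 1 h pretreatment, 16 h stimulation, 37 °C / Signal: luminescence / Evaluation: per-plate % inhibition versus controls / Benchmarks: DMSO and 10 µM reference inhibitor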
D1 mod – D1 CRE-luciferase signal change, two-sided – cell-based, HEK293 D1, dopamine EC30, D1 allosteric modulator project, primary screen. D(1A) dopamine receptor (Homo sapiens), P21728. dopamine EC30 potentiation; actives deviate in either direction. B-score at 10 µM. actives 5.9% (n = 58,000);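 active = luminescence count or its row- and column-corrected plate score outside the 99.7% band of the plate's sample wells, on either side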
Target sequence (P21728 whole entry, looked up): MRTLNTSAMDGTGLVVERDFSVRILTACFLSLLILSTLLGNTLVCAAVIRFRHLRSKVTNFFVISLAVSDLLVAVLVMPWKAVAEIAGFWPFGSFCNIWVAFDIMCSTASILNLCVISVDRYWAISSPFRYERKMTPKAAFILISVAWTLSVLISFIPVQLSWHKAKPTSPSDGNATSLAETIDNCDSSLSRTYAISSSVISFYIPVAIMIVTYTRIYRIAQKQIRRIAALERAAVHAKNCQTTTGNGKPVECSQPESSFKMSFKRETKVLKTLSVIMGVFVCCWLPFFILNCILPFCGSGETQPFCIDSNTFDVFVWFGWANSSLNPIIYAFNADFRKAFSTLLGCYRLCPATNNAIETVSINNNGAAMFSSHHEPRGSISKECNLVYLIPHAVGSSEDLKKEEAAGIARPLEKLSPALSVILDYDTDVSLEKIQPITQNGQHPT
Jurkat viability – cytotoxicity toward Jurkat T cells, primary screen, cytotoxicity control, cell-based, Jurkat E6.1, 60K MLSMR library; inhibition, % at 4 µM; actives 1.2% (n = 56,000); AID 463, 2006; Jurkat E6.1 viability, ATP luminescence, 48 h;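 active = inhibition above the mean inhibition of all tested compounds plus 3 SD, cut at about 28% in these data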
M1 antag – antagonists of rat M1 muscarinic receptor; actives 3.4% (n = 64,000); Muscarinic acetylcholine receptor M1 (Rattus norvegicus), P08482; CHO-M1 cells, Fluo-4 calcium, ACh EC80 antagonist mode; active compounds read low; B-score at 10 µM;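 active = calcium fluorescence response, raw or row-and-column corrected B-score, differing from the plate sample mean either way at a set confidence level, mostly lower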
M1 ag – M1 muscarinic receptor agonists, primary screen, CHO-M1 cells, Fluo-4 calcium, agonist mode. Muscarinic acetylcholine receptor M1. Fluo-4 calcium fluorescence; active compounds read high. B-score at 10 µM. actives 3% (n = 64,000);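 active = fluorescence rise, raw or as B-score row- and column-corrected plate score, outside the 99.7% band of its plate's samples, either direction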
Htt clearance – clearance of mutant huntingtin inclusions, primary screen, imaging, HeLa Exon1htt(103Q)mCFP, confocal imaging | aggregate imaging; zero = plate's median compound well | inhibition, % at 1.5 µM | actives 0.42% (n = 47,000);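 active = inhibition of aggregate fluorescence above about 70%, also judged a hit by eye on the cell image, limit read from the data, passing the limit was not always enough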;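 note: cells exposed to compound for three days before fixation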
M1 antag confirm – rat M1 muscarinic receptor antagonists, confirmation, CHO cells, Fluo-4 calcium, duplicate; shares compounds with M1 antag; ACh EC80 antagonism; active compounds read low; calcium response (max-min fluorescence) at 10 µM; actives 43% (n = 1,700); AID 677, 2007;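 active = calcium response below the same-plate mean of wells given acetylcholine alone at its 80%-effect dose, minus 3 SD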;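 note: raw fluorescence intensity difference in arbitrary instrument units and not normalized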
mGluR4 antag – human mGluR4 response to M1 antagonist hits, M1 allosteric modulator project, cell-based, antagonist mode, secondary assay 1. CHO-mGluR4 calcium flux, Fluo-4 fluorescence, glutamate EC80; active compounds read low. AID 678, 2007. fluorescence response (max-min) at 10 µM. shares compounds with M1 antag. actives 0.9% (n = 1,700);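 active = fluorescence response below the plate's average for near-maximal glutamate wells, less 3 SD of those wells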;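 note: raw unnormalized fluorescence span taken in the window right after glutamate addition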
Numbers without * were called inactive; · = no result shown. Sampled rows, rich in hits. Any-hit rate of the full collection: about 9.5%.

SMILES	HEK293 NFkB inh	D1 mod	Jurkat viability	M1 antag	M1 ag	Htt clearance	M1 antag confirm	mGluR4 antag
S=C(c1ccc(-c2ccc(Cl)c(Cl)c2)o1)N1CCOCC1	-25	-1.3	7	-0.68	-1.2	·	·	·
CCOC(=O)N1CCN(C(=O)CN(c2ccc(C)cc2)S(=O)(=O)c2c(C)noc2C)CC1	5	0.25	8	-1.1*	0.15	·	639	255
COCCNC(=O)C(=O)Nc1ccc(Br)cc1	·	·	·	·	·	-50	·	·
N#Cc1nc(-c2cccs2)oc1NCc1ccccc1Cl	·	·	·	-0.28	-0.086	1	·	·
Clc1ccc(OCCn2ccnc2)c(Cl)c1	28	0.26	10	-3*	-1.7	-45	408*	211
O=C(Nc1ccc2c(c1)OCO2)c1noc2c1CCCCC2	-32	-4.4*	6	-4*	0.057	-13	387*	232
O=C(CCNS(=O)(=O)c1cccs1)NCc1ccco1	21	·	·	0.1	0	54	·	·
COC(=O)c1[nH]c2ccc(F)cc2c1NC(=O)CCN1CCN(Cc2ccc3c(c2)OCO3)CC1	11	0.26	-2	-7.6*	0.65	-41	125*	204
O=C(NC1CCS(=O)(=O)C1)C1CCCCN1S(=O)(=O)c1ccc(Cl)cc1 (stereo unspecified)	12	-0.31	·	-3.4*	0.31	·	584	249
Cn1cnnc1SCc1ccc(C(=O)n2ncc(C#N)c2N)cc1	8	-1.1	-6	-3.6*	1.5	·	606	230
CCn1c(CNC(=O)Cc2ccc(OC)cc2)nnc1SCC(=O)NC1CCCCC1	·	·	·	·	·	-153	·	·
O=C(CSc1nc2ccccc2s1)Nc1ncccn1	10	0.71	0	-0.017	-0.18	·	·	·
O=C(CCCOc1ccc(Cl)cc1Cl)N1CCN(c2ccccn2)CC1	15	2.9	-4	-0.36	1.1	·	·	·
COC(=O)c1ccccc1NC(=O)CSCC(=O)Nc1ccccc1	·	·	·	·	·	-37	·	·
O=C(NCc1ccco1)c1cc2cc3ccc(Cl)cc3nc2o1	11	0.49	-6	-2.5*	0.055	-60	696	238
COc1ccc(CCn2nnnc2C(c2ccc(Cl)cc2)N2CCN(C)CC2)cc1OC (stereo unspecified)	1	-1.3	-8	-3.1*	0.047	-16	630	258
OCCn1c(SC2CCCCC2)nc2ccccc21	9	0.72	2	-1.4	-1.9	20	·	·
CCOC(=O)c1ccc(NC(=O)CSc2nccn2C)cc1	6	-0.76	1	-3.3*	-0.23	·	623	229
CCOc1ccc(CCNC(=O)C2CCN(c3nn4c(=O)cc(C)nc4s3)CC2)cc1OCC	26	2.1	-1	0.14	1.6	·	·	·
COC(=O)Cc1cc(=O)[nH]c(/N=C(\N)Nc2ccccc2C)n1	·	·	·	·	·	-22	·	·
CCOC(=O)C1CCCN(C(=O)c2cc3c(=O)n4cccc(C)c4nc3n2C)C1 (stereo unspecified)	12	1.6	0	0.078	0.44	·	·	·
COc1cc(NS(=O)(=O)c2ccc(NC(=O)c3ccco3)cc2)nc(OC)n1	23	-0.72	·	-2.2*	-1.8	17	665	236
COCCCNCCOc1cc(C(C)C)ccc1C	14	-1.4	-1	-2.3*	-0.14	19	554	237

Compound activity deposited in PubChem BioAssay by several laboratories.
